Measurements: ChEMBL document CHEMBL1147132, “Structure-activity relationship studies of gonadotropin-releasing hormone antagonists containing S-aryl/alkyl norcysteines and their oxidized derivatives” (J Med Chem, 2007)
In brackets after ≈: the same amount, converted by molar mass.

Legend:
[1] = target: T1, Gonadotropin-releasing hormone receptor (Homo sapiens, UniProt P30968); test: Antagonist activity at human GnRHR expressed in HEK293 cells assessed as inhibition of GnRH-induced luciferase response by reporter gene assay; assay type: functional, cell-based
T1 sequence (P30968 whole entry): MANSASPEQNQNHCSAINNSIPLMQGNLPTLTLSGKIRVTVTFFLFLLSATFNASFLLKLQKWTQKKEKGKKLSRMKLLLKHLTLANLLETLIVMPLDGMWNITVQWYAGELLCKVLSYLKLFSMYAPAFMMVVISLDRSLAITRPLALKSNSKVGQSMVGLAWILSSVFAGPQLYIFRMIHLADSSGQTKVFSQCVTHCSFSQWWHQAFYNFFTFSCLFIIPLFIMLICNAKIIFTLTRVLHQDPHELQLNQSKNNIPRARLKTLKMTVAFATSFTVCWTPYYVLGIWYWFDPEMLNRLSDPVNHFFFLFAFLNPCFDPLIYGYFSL
Procedure, shortened: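 HEK293 cells stably expressing cloned human GnRHR and an LH alpha-subunit-promoter luciferase reporter, plated overnight. Compound in 1% DMSO was added 10 min before GnRH (1 nM final), then ≥5 h at 37 °C, 5% CO2, then luminescence. 11 half-log concentrations in duplicate. IC50 from four-parameter logistic fit, reported as geometric mean of ≥2 experiments.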

[2] = Solubility in 5% mannitol; assay type: physicochemical

| IC50 [1] | solubility [2] | SMILES |
| --- | --- | --- |
| 4.6 nM (antagonist) | 50 mg/mL (≈ 31.9 mM) | CC(=O)Nc1ccc(C[C@H](NC(=O)[C@@H](NC(=O)[C@@H](Cc2cccnc2)NC(=O)[C@@H](Cc2ccc(Cl)cc2)NC(=O)[C@@H](Cc2ccc3ccccc3c2)NC(C)=O)[S+](C)[O-])C(=O)N[C@H](Cc2ccc(NC(C)=O)cc2)C(=O)N[C@@H](CC(C)C)C(=O)N[C@@H](CCCCNC(C)C)C(=O)N2CCC[C@H]2C(=O)N[C@H](C)C(N)=O)cc1 (stereo partly drawn) |
| 3810 nM (antagonist) | 50 mg/mL (≈ 32 mM) | CC(=O)Nc1ccc(C[C@H](NC(=O)[C@H](CO)NC(=O)[C@@H](CCC(N)=O)NC(=O)[C@@H](Cc2ccc(Cl)cc2)NC(=O)[C@@H](Cc2ccc3ccccc3c2)NC(C)=O)C(=O)N[C@H](Cc2ccc(NC(C)=O)cc2)C(=O)N[C@H](C(=O)N[C@@H](CCCCNC(C)C)C(=O)N2CCC[C@H]2C(=O)N[C@H](C)C(N)=O)S(=O)(=O)C(C)C)cc1 |
| 3 nM (antagonist) | 50 mg/mL (≈ 31.9 mM) | CC(=O)Nc1ccc(C[C@H](NC(=O)[C@H](CO)NC(=O)[C@@H](Cc2cccnc2)NC(=O)[C@@H](Cc2ccc(Cl)cc2)NC(=O)[C@@H](Cc2ccc3ccccc3c2)NC(C)=O)C(=O)N[C@H](Cc2ccc(NC(C)=O)cc2)C(=O)N[C@@H](C(=O)N[C@@H](CCCCNC(C)C)C(=O)N2CCC[C@H]2C(=O)N[C@H](C)C(N)=O)[S+]([O-])C(C)C)cc1 (stereo partly drawn) |
| 13 nM (antagonist) | 50 mg/mL (≈ 32.3 mM) | CC(=O)Nc1ccc(C[C@H](NC(=O)[C@H](CO)NC(=O)[C@@H](CCC(N)=O)NC(=O)[C@@H](Cc2ccc(Cl)cc2)NC(=O)[C@@H](Cc2ccc3ccccc3c2)NC(C)=O)C(=O)N[C@H](Cc2ccc(NC(C)=O)cc2)C(=O)N[C@H](C(=O)N[C@@H](CCCCNC(C)C)C(=O)N2CCC[C@H]2C(=O)N[C@H](C)C(N)=O)[S+]([O-])C(C)C)cc1 (stereo partly drawn) |
| 2000 nM (antagonist) | 50 mg/mL (≈ 32 mM) | CC(=O)Nc1ccc(C[C@H](NC(=O)[C@H](CO)NC(=O)[C@@H](CCC(N)=O)NC(=O)[C@@H](Cc2ccc(Cl)cc2)NC(=O)[C@@H](Cc2ccc3ccccc3c2)NC(C)=O)C(=O)N[C@H](Cc2ccc(NC(C)=O)cc2)C(=O)N[C@@H](C(=O)N[C@@H](CCCCNC(C)C)C(=O)N2CCC[C@H]2C(=O)N[C@H](C)C(N)=O)S(=O)(=O)C(C)C)cc1 |
| 39 nM (antagonist) | 50 mg/mL (≈ 32.7 mM) | CC(=O)Nc1ccc(C[C@H](NC(=O)[C@H](CO)NC(=O)[C@@H](CCC(N)=O)NC(=O)[C@@H](Cc2ccc(Cl)cc2)NC(=O)[C@@H](Cc2ccc3ccccc3c2)NC(C)=O)C(=O)N[C@H](Cc2ccc(NC(C)=O)cc2)C(=O)N[C@H](SC(C)C)C(=O)N[C@@H](CCCCNC(C)C)C(=O)N2CCC[C@H]2C(=O)N[C@H](C)C(N)=O)cc1 |
| 6.2 nM (antagonist) | 50 mg/mL (≈ 32.7 mM) | CC(=O)Nc1ccc(C[C@H](NC(=O)[C@H](CO)NC(=O)[C@@H](CCC(N)=O)NC(=O)[C@@H](Cc2ccc(Cl)cc2)NC(=O)[C@@H](Cc2ccc3ccccc3c2)NC(C)=O)C(=O)N[C@H](Cc2ccc(NC(C)=O)cc2)C(=O)N[C@@H](SC(C)C)C(=O)N[C@@H](CCCCNC(C)C)C(=O)N2CCC[C@H]2C(=O)N[C@H](C)C(N)=O)cc1 |
| 6.9 nM (antagonist) | 50 mg/mL (≈ 31.9 mM) | CC(=O)Nc1ccc(C[C@H](NC(=O)[C@H](NC(=O)[C@@H](Cc2cccnc2)NC(=O)[C@@H](Cc2ccc(Cl)cc2)NC(=O)[C@@H](Cc2ccc3ccccc3c2)NC(C)=O)[S+](C)[O-])C(=O)N[C@H](Cc2ccc(NC(C)=O)cc2)C(=O)N[C@@H](CC(C)C)C(=O)N[C@@H](CCCCNC(C)C)C(=O)N2CCC[C@H]2C(=O)N[C@H](C)C(N)=O)cc1 (stereo partly drawn) |
| 0.87 nM (antagonist) | 50 mg/mL (≈ 31.6 mM) | CC(=O)Nc1ccc(C[C@H](NC(=O)[C@H](CO)NC(=O)[C@@H](Cc2cccnc2)NC(=O)[C@@H](Cc2ccc(Cl)cc2)NC(=O)[C@@H](Cc2ccc3ccccc3c2)NC(C)=O)C(=O)N[C@H](Cc2ccc(NC(C)=O)cc2)C(=O)N[C@@H](CC(C)C)C(=O)N[C@@H](CCCCNC(C)C)C(=O)N2CCC[C@H]2C(=O)N[C@H](C(N)=O)[S+](C)[O-])cc1 (stereo partly drawn) |
